How the values were obtained:
[1] = assay type: in vivo, rat; settings: 4 h after oral DFP-11207 53.4 mg/kg
Outline: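 AZ521 xenograft-bearing nude rats received 53.4 mg/kg (75 μmol/kg) test compound orally and were killed at 1, 2, 4, 8 and 12 h. Serum, small intestine and tumour were taken. Tissues were homogenised in 10 mM potassium phosphate-buffered saline (pH 7.2) and spun at 9,000× g for 30 min. Supernatants were extracted with 4 volumes of ethyl acetate, dried at 40°C, redissolved, and assayed for CTA and 5-FU by HPLC.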

[2] = test system: CoLo320DM cells; assay type: cell-based, human; settings: 1-100 µM, 1 µM [6-3H] 5-FU, 37°C, 45 min
Outline: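 CoLo320DM cells in RPMI-1640 were incubated at 37°C for 45 min with 1 μM [6-3H]5-FU (37 kBq), alone or with 1–100 μM test compound or CTA. Acid was added and the mixture centrifuged. The neutralised acid-soluble fraction was run on silica TLC and the FUMP spot counted. RNA-incorporated label in the precipitate was extracted by the Schneider method. Results are means of duplicate assays.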

[3] = target: T1, orotate phosphoribosyltransferase (OPRT) (Homo sapiens, UniProt P11172); settings: cited from earlier work
T1 sequence (P11172 1-480): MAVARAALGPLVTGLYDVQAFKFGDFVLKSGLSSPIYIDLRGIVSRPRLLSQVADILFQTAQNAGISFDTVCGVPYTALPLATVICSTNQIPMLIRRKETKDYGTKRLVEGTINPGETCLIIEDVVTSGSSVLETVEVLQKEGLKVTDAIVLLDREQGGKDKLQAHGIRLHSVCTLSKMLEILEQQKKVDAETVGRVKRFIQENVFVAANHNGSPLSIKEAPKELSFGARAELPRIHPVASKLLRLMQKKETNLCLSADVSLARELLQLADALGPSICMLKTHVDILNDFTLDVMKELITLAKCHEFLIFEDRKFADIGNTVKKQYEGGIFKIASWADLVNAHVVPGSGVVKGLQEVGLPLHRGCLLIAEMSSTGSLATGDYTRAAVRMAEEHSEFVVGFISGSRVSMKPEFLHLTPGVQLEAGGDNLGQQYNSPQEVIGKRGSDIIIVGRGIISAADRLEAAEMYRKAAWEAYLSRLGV

[4] = Conversion of EM-FU to 5-FU by monkey liver microsomes; assay type: in vitro ADME; settings: 1 mM, 60 min
Outline: (§1)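 EM-FU (1 mM) was incubated for 60 min with liver microsomes (0.85 mg protein) from each species, with tegafur as positive control. 5-FU formed was quantified by HPLC. Assays were run in triplicate and reported as mean ± SD.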

[5] = assay type: in vitro ADME; settings: rat serum, liver and small intestine homogenates
Outline: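 Test compound (1 mM) was incubated at 37°C with rat serum or 20% (w/v) liver or small-intestine homogenates for 10, 20, 30 and 60 min. Reactions were stopped with 10% TCA and spun at 3,000× g for 10 min. Supernatants were neutralised with 2 M KOH, and EM-FU, CDHP, CTA and 5-FU were measured by HPLC. Results are means of duplicate assays.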

[6] = Conversion of EM-FU to 5-FU by human liver microsomes; assay type: in vitro ADME; settings: 1 mM, 60 min
Outline: as §1

[7] = Conversion of EM-FU to 5-FU by rat liver microsomes; assay type: in vitro ADME; settings: 1 mM, 60 min
Outline: as §1

[8] = Conversion of EM-FU to 5-FU by dog liver microsomes; assay type: in vitro ADME; settings: 1 mM, 60 min
Outline: as §1

[9] = test system: CYP1A2, CYP2A6, CYP2E1, CYP3A4; assay type: in vitro ADME; settings: 100 µM inhibitor; EM-FU 1 mM; human liver microsomes

O=c1[nH]cc(F)c(=O)[nH]1 [5-FU, 5-Fluorouracil]
5-FU level in small intestine compared with CTA [1]: almost equal level
5-FU levels in blood and tumor compared with CTA [1]: much higher than CTA

O=C(O)c1cc(O)nc(O)c1 [CTA, citrazinic acid]
Inhibition of incorporation of 5-FU into RNA [2]: did not inhibit
Inhibition of intracellular phosphorylation of 5-FU [2]: did not inhibit
Inhibition of OPRT activity (5-FU phosphorylation) in cell-free tumor extract [3]: strongly inhibit

CCOCn1cc(F)c(=O)[nH]c1=O [EM-FU, 1-ethoxymethyl-5-fluorouracil]
Conversion rate of EM-FU to 5-FU [4]: 30 to 60 pmol/min/mg
Production of 5-FU from EM-FU by this enzymatic reaction [5]: not produced
Conversion rate of EM-FU to 5-FU [6]: 30 to 60 pmol/min/mg
Conversion rate of EM-FU to 5-FU [7]: 30 to 60 pmol/min/mg
Conversion rate of EM-FU to 5-FU [8]: lowest conversion rate

O=c1ccc2ccccc2o1 [coumarin]
Inhibition of the conversion of EM-FU to 5-FU [9]: strongly inhibited

O=[N+]([O-])c1ccc(O)cc1 [p-nitrophenol]
Inhibition of the conversion of EM-FU to 5-FU [9]: strongly inhibited

O=c1cc(-c2ccccc2)oc2c1ccc1ccccc12 [α-naphthoflavone]
Inhibition of the conversion of EM-FU to 5-FU [9]: strongly inhibited

toleandomycin
Inhibition of the conversion of EM-FU to 5-FU [9]: strongly inhibited
